The values below come from ChEMBL document CHEMBL4706580, “4-Amino-1,2,4-triazole-3-thione-derived Schiff bases as metallo-β-lactamase inhibitors” (Eur J Med Chem, 2020).

Experiment [1] can be described thus: Inhibition of beta-lactamase CphA (unknown origin) expressed in Escherichia coli BL21(DE3) using imipenem as substrate by measuring substrate hydrolysis by spectrophotometric analysis. An outline of the steps: (§1)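 Enzyme 0.2–0.8 nM in 15 mM cacodylate pH 6.5, no added zinc, pre-incubated 30 min at 21 °C with inhibitor (100 μM screen). Imipenem substrate added from 10 mM stock; hydrolysis at 300 nm, 30 °C. Residual activity vs three uninhibited samples; Ki (1–100 μM inhibitor) by Hanes linearization, competitive model. Triplicate.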

Experiment [2] in a line: Inhibition of beta-lactamase IMP-1 (unknown origin) expressed in Escherichia coli BL21(DE3) using imipenem as substrate by measuring substrate hydrolysis at 100 uM by spectrophotometric analysis. In a few lines: (§2)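 Purified enzyme (overproduced in E. coli BL21(DE3), pET-9a; ion-exchange and gel filtration), 1-70 nM final. Reporter substrate 150 μM imipenem, read at 300 nm, 30 °C, 50 mM HEPES pH 7.5. Single-point screen at 100 or 200 μM; Ki from v0/vi vs [I] (0.5–1,000 μM final) assuming competitive inhibition, or Dixon plot. Triplicate.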

The nature of experiment [3]: Inhibition of beta-lactamase NDM1 (unknown origin) expressed in Escherichia coli BL21(DE3) using cefotaxime/nitrocefin as substrate by measuring substrate hydrolysis at 200 uM by spectrophotometric analysis.
Experiment [4] can be described thus: Inhibition of beta-lactamase NDM1 (unknown origin) expressed in Escherichia coli BL21(DE3) using cefotaxime/nitrocefin as substrate by measuring substrate hydrolysis at 100 uM by spectrophotometric analysis.
Experiment [5] can be described thus: Inhibition of beta-lactamase VIM2 (unknown origin) expressed in Escherichia coli BL21(DE3) using imipenem as substrate by measuring substrate hydrolysis at 100 uM by spectrophotometric analysis. In a few lines:
as §2

A short description of experiment [6]: Inhibition of beta-lactamase VIM4 (unknown origin) expressed in Escherichia coli BL21(DE3) using imipenem as substrate by measuring substrate hydrolysis by spectrophotometric analysis. An outline of the steps:
as §2

Experiment [7] is described as follows: Inhibition of beta-lactamase L1 (unknown origin) expressed in Escherichia coli BL21(DE3) using nitrocefin as substrate by measuring substrate hydrolysis preincubated for 30 mins by spectrophotometric analysis. An outline of the steps:
(§3)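 Enzyme 0.2–0.8 nM in 25 mM HEPES pH 7.5 with 50 μM ZnCl2 final, pre-incubated 30 min at 21 °C with inhibitor (100 μM screen). Nitrocefin 100 μM final, read at 482 nm, 30 °C. Residual activity vs three uninhibited samples; Ki (1–100 μM inhibitor) from Hanes linearization, competitive model. Triplicate.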

A short description of experiment [8]: Inhibition of beta-lactamase VIM2 (unknown origin) expressed in Escherichia coli BL21(DE3) using imipenem as substrate by measuring substrate hydrolysis at 200 uM by spectrophotometric analysis. In a few lines:
as §2

Experiment [9] can be described thus: Inhibition of beta-lactamase VIM2 (unknown origin) expressed in Escherichia coli BL21(DE3) using imipenem as substrate by measuring substrate hydrolysis by spectrophotometric analysis. In a few lines: as §2
Experiment [10] can be described thus: Inhibition of beta-lactamase L1 (unknown origin) expressed in Escherichia coli BL21(DE3) using nitrocefin as substrate by measuring substrate hydrolysis at 100 uM preincubated for 30 mins by spectrophotometric analysis. In a few lines:
as §3

Experiment [11] is described as follows: Inhibition of beta-lactamase L1 (unknown origin) expressed in Escherichia coli BL21(DE3) using nitrocefin as substrate by measuring substrate hydrolysis at 200 uM preincubated for 30 mins by spectrophotometric analysis.
The nature of experiment [12]: Inhibition of beta-lactamase IMP-1 (unknown origin) expressed in Escherichia coli BL21(DE3) using imipenem as substrate by measuring substrate hydrolysis at 200 uM by spectrophotometric analysis. In a few lines: as §2
A short description of experiment [13]: Inhibition of beta-lactamase VIM4 (unknown origin) expressed in Escherichia coli BL21(DE3) using imipenem as substrate by measuring substrate hydrolysis at 100 uM by spectrophotometric analysis. In a few lines:
as §2

Experiment [14] is described as follows: Inhibition of beta-lactamase CphA (unknown origin) expressed in Escherichia coli BL21(DE3) using imipenem as substrate by measuring substrate hydrolysis at 100 uM by spectrophotometric analysis. An outline of the steps: as §1
Experiment [15] in a line: Inhibition of beta-lactamase NDM1 (unknown origin) expressed in Escherichia coli BL21(DE3) using cefotaxime/nitrocefin as substrate by measuring substrate hydrolysis by spectrophotometric analysis. In a few lines: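 His-tagged enzyme from E. coli BL21(DE3) pET-15b, affinity-purified, 1-70 nM final. Reporter substrate 120 μM cefotaxime (260 nm) or 100 μM nitrocefin (482 nm), 30 °C, 50 mM HEPES pH 7.5. Inhibitor 0.5–1,000 μM final; competitive Ki from v0/vi vs [I] slope or Dixon plot. Triplicate.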

Each structure is given as a SMILES string. Activity calls are given as the source filed them. The rule behind the calls is not given here.

By Ki is commonly meant a measure of affinity in units of concentration, obtained from inhibition or displacement. Low values mean higher affinity, high ones lower affinity. In general, inhibition refers to the change of the read-out against control, counted positive when it falls. Consider `Oc1ccc(/C=N/n2c(-c3cc(O)ccc3O)n[nH]c2=S)c(O)c1`, for which the inhibition constant Ki in [1] worked out at 5 µM; in experiment [6] it was 3 µM; in [7] it was 15 µM. In experiment [2], this compound showed an inhibition of 50%. Moreover, the inhibition result in experiment [3], in experiment [4], in [5] and in experiment [8] was “inactive” in each case.
Take `Cc1ccccc1-c1n[nH]c(=S)n1/N=C/c1ccccc1`: the inhibition constant Ki stood at 70 µM in experiment [1], 20 µM in experiment [9] and 20 µM in [6]. Moreover, the results for the inhibition in experiment [2] and in experiment [4] were 34% and 32%, respectively. Also, the inhibition entry in experiment [10] and in [11] was “inactive” each time.
For `Oc1ccc(/C=N/n2c(-c3cccc(-c4ccccc4)c3)n[nH]c2=S)c(O)c1`, the inhibition result in experiment [12], in [2], in experiment [10] and in [11] was “inactive” in each case. Also, the values for the inhibition in [4], in experiment [5] and in experiment [13] were 65%, 45% and 65%, respectively.
In the case of `O=C(O)c1ccccc1/C=N/n1c(-c2ccc3ccccc3c2O)n[nH]c1=S`, the inhibition entry in experiment [12], in experiment [2], in [5] and in experiment [8] was “inactive” throughout. Moreover, the inhibition in experiment [3] turned out to be 60%. Besides, the figures for the Ki in [6] and in experiment [7] were 2 µM and 0.5 µM, respectively.
For `Cc1ccccc1-c1n[nH]c(=S)n1/N=C/c1ccc(O)cc1`, the inhibition in experiment [14] amounted to 35%; in [2] it was 37%; in experiment [10], 43%. Moreover, the inhibition entry in experiment [3], in experiment [4], in [5] and in experiment [8] was “inactive” throughout. This compound also registered a Ki in [6] of 1.3 µM.
On to `O=C(O)c1ccccc1/C=N/n1c(-c2cccc(Br)c2)n[nH]c1=S`, for which the inhibition result in experiment [12], in experiment [2], in [3] and in experiment [4] was “inactive” in each case. The inhibition in [5] was 35%. Further, the values for the inhibition constant (Ki) in experiment [6] and in [7] were 2 µM and 3 µM, respectively.
Take `Cc1ccccc1-c1n[nH]c(=S)n1/N=C/c1ccccc1C#N`: the results for the inhibition in experiment [12] and in experiment [3] were 50% and 60%, respectively. In addition, the inhibition entry in experiment [5], in experiment [10], in [11] and in experiment [8] was “inactive” in each case. Besides, the Ki in [6] turned out to be 6.5 µM.
Turning to `O=C(O)c1ccccc1/C=N/n1c(-c2cccc3ccccc23)n[nH]c1=S`, the values for the inhibition in [14], in experiment [2] and in experiment [13] were 56%, 35% and 53%, respectively. For the same compound, the inhibitory constant (Ki) was determined as 76 µM in [15], 14.5 µM in experiment [9] and 1.1 µM in experiment [7].
On to `Cc1ccccc1-c1n[nH]c(=S)n1/N=C/c1cc(O)ccc1[N+](=O)[O-]`, for which the Ki turned out to be 9 µM in experiment [1] and 16 µM in experiment [7]. The values for the inhibition in [2] and in [13] were 47% and 32%, respectively. Moreover, the inhibition result in [3], in experiment [4], in [5] and in experiment [8] was “inactive” each time.
Consider `Oc1ccc(/C=N/n2c(-c3cc4ccccc4[nH]3)n[nH]c2=S)c(O)c1`, for which the inhibition result in [12], in experiment [2], in experiment [3], in experiment [4], in [5] and in [10] was “inactive” throughout. The inhibition entry in experiment [11] and in [8] was “inactive” each time. This compound also had an inhibition in experiment [13] of 55%.
Turning to `Oc1ccc(/C=N/n2c(-c3ccc4ccccc4c3)n[nH]c2=S)c(O)c1`, the inhibition entry in experiment [12], in [2], in [3], in [4], in experiment [10] and in experiment [11] was “inactive” each time. In [13], this compound gave an inhibition of 55%.
For the compound `Oc1ccc(/C=N/n2c(-c3cccc(Cl)c3)n[nH]c2=S)c(O)c1`, the inhibition in experiment [14] was 35%; in experiment [2], 66%; in experiment [3], 50%; in [10], 30%. This compound gave a Ki in experiment [6] of 3 µM.
For the compound `Oc1ccc(/C=N/n2c(Cc3ccc4ccccc4c3)n[nH]c2=S)c(O)c1`, the inhibition turned out to be 64% in experiment [2] and 30% in experiment [13]. Also, the inhibition entry in experiment [3], in [4], in [5], in [10], in experiment [11] and in experiment [8] was “inactive” in each case.
As to `O=C(O)c1ccccc1/C=N/n1c(-c2ccccc2-c2ccccc2)n[nH]c1=S`, the inhibition result in [12], in experiment [2], in experiment [5], in experiment [10], in experiment [11] and in experiment [8] was “inactive” each time. Further, the inhibition is 32% in experiment [4] and 49% in [13].
With `Oc1ccc(/C=N/n2c(C(c3ccccc3)c3ccccc3)n[nH]c2=S)c(O)c1`, the inhibition result in experiment [12], in [2], in [3], in experiment [4], in [5] and in experiment [10] was “inactive” in each case. The inhibition result in experiment [11] and in [8] was “inactive” throughout. Moreover, the inhibition in experiment [13] came to 50%.
As for `O=C(O)c1ccccc1/C=N/n1c(-c2cccc(F)c2)n[nH]c1=S`, the inhibition entry in [12], in experiment [2], in experiment [5] and in experiment [8] was “inactive” in each case. In addition, the inhibition stood at 51% in experiment [13] and 40% in experiment [10].
As for `O=C(O)c1cccc(-c2cccc(/C=N/n3c(-c4ccc5ccccc5c4)n[nH]c3=S)c2)c1`, the inhibition result in [12] and in experiment [2] was “inactive” in each case. Also, the inhibition in [3] turned out to be 50%; in experiment [5], 30%; in [10], 45%. The compound further returned a Ki in experiment [6] of 2.8 µM.
As for `S=c1[nH]nc(-c2ccccc2-c2ccccc2)n1/N=C/c1ccc(OCc2ccccc2)cc1`, the inhibition result in [12], in experiment [2], in experiment [5], in [10], in [11] and in [8] was “inactive” each time. Further, in experiment [4], the inhibition is 45%.
